From ChEMBL document CHEMBL5344453, “Selective Recognition of c-KIT 1 G-Quadruplex by Structural Tuning of Heteroaromatic Scaffolds and Side Chains” (ACS Med Chem Lett, 2024)

What was measured:
[1] = tested on: K562; test: Attenuation of proto-oncogene expression in human c-KIT-positive K562 cells assessed as reduction in c-MYC oncogene expression at 3 uM measured after 24 hrs by qRT-PCR analysis relative to control; assay type: functional
How it was run: (§1)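 K562 cells treated 24 h at two doses per ligand (3 and 6 μM, 5.5 and 11 μM; positive control 2 and 4 μM). c-KIT, c-MYC and BCL-2 mRNA measured by qRT-PCR and normalized to housekeeping gene 18s, relative to untreated control.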

[2] = tested on: Quadruplex DNA; test: Stabilization of G-quadruplex VEGF 5-FAM-CGGGGCGGGCCGGGGGCGGGGT-TAMRA-3 (unknown origin) assessed as change in melting temperature at 1 uM incubated for 1 hr in dark condition by FRET-based melting assay; assay type: nucleic-acid assay
How it was run: (§2)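 FRET melting of dual-fluorophore-tagged oligonucleotides (200 nM) in 60 mM potassium cacodylate buffer, pH 7.4, with ligand at 1 μM; ΔTm taken against the ligand-free oligonucleotide Tm as control.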

[3] = tested on: Quadruplex DNA; test: Binding affinity to excessive G-quadruplex c-KIT1 5-FAM-GGGAGGGCGCTGGGAGGAGGG-TAMRA-3 (unknown origin) assessed as fold increase in fluorescence intensity at 1 uM incubated for 1 hr in dark condition by fluorescence spectroscopy assay relative to c-KIT2; assay type: nucleic-acid assay
How it was run: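 Ligand (1.0 μM) titrated to saturation with increasing G-quadruplex in 100 mM Tris-KCl buffer, pH 7.4. The value is the ratio of the c-KIT 1 fold change in fluorescence intensity to the fold change obtained with VEGF or c-KIT 2.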

[4] = biological target: Quadruplex DNA; test: Binding affinity to G-quadruplex c-KIT1 5-FAM-GGGAGGGCGCTGGGAGGAGGG-TAMRA-3 (unknown origin) assessed as dissociation constant by isothermal titration calorimetry (ITC) assay; assay type: nucleic-acid assay
How it was run: (§3)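 ITC of ligand binding to folded G4 in 100 mM Tris-KCl buffer, pH 7.4. Kd and stoichiometry were obtained from the isothermal heat curve and binding isotherm.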

[5] = tested on: K562; test: Induction of apoptosis in human K562 cells assessed as apoptosis incubated for 24 hrs by FITC-Annexin V and PI based flow cytometry; assay type: functional, cell-based
How it was run: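 K562 cells were treated with ligand (3 and 6 μM or 5.5 and 11 μM) and dual-stained with annexin V and PI. Early and late apoptotic populations were quantified by flow cytometry dot plot analysis.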

[6] = tested on: Quadruplex DNA; test: Stabilization of G-quadruplex h-TELO 5-FAM-TTGGGTTAGGGTTAGGGTTAGGGA-TAMRA-3 (unknown origin) assessed as change in melting temperature at 1 uM incubated for 1 hr in dark condition by FRET-based melting assay; assay type: nucleic-acid assay; how it was run: as §2
[7] = tested on: Quadruplex DNA; test: Binding affinity to excessive G-quadruplex c-KIT2 5-FAM-GGGCGGGCGCGAGGGAGGGG-TAMRA-3 (unknown origin) assessed as fold increase in fluorescence intensity at 1 uM incubated for 1 hr in dark condition by fluorescence spectroscopy assay; assay type: nucleic-acid assay
How it was run: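 Fluorimetric titration in 100 mM Tris-KCl buffer, pH 7.4. Ligand fixed at 1.0 μM and titrated with increasing concentrations of each G-quadruplex until fluorescence saturation. The fold increase in ligand fluorescence intensity was read, and Kd was derived from the titration plot.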

[8] = Reduction of c-KIT protein expression in human K562 cells at 6 uM measured after 24 hrs by Western blotting analysis relative to control; assay type: functional
How it was run: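 K562 cells were treated with ligand (3 and 6 μM or 5.5 and 11 μM). c-KIT protein was measured by Western blot with GAPDH as the housekeeping reference, relative to control.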

[9] = tested on: Quadruplex DNA; test: Stabilization of G-quadruplex BCL2 5-FAM-AGGGGCGGGCGCGGGAGGAAGGGGGCGGGAGCGGGGCTG-TAMRA-3 (unknown origin) assessed as change in melting temperature at 1 uM incubated for 1 hr in dark condition by FRET-based melting assay; assay type: nucleic-acid assay; how it was run: as §2
[10] = tested on: Quadruplex DNA; test: Stabilization of G-quadruplex c-MYC 5-FAM-TGGGGAGGGTGGGGAGGGTGGGGAAGG-TAMRA- 3 (unknown origin) assessed as change in melting temperature at 1 uM incubated for 1 hr in dark condition by FRET-based melting assay; assay type: nucleic-acid assay; how it was run: as §2
[11] = tested on: Quadruplex DNA; test: Stabilization of G-quadruplex c-KIT2 5-FAM-GGGCGGGCGCGAGGGAGGGG-TAMRA-3 (unknown origin) assessed as change in melting temperature at 10 uM incubated for 1 hr in dark condition by FRET-based melting assay; assay type: nucleic-acid assay
How it was run: (§4)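 FRET melting of dual-fluorophore (FAM/TAMRA) tagged G-quadruplex (200 nM) in 60 mM potassium cacodylate, pH 7.4. The screen used 1 μM ligand; dose series used 1, 3, 5, 7 and 10 μM. ΔTm was taken against the Tm of the same oligonucleotide without ligand.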

[12] = tested on: Quadruplex DNA; test: Stabilization of G-quadruplex h-TELO 5-FAM-TTGGGTTAGGGTTAGGGTTAGGGA-TAMRA-3 (unknown origin) assessed as change in melting temperature at 10 uM incubated for 1 hr in dark condition by FRET-based melting assay; assay type: nucleic-acid assay; how it was run: as §4
[13] = tested on: K562; test: Attenuation of proto-oncogene expression in human c-KIT-positive K562 cells assessed as reduction in c-KIT oncogene expression at 3 uM measured after 24 hrs by qRT-PCR analysis relative to control; assay type: functional; how it was run: as §1
[14] = biological target: Quadruplex DNA; test: Binding affinity to G-quadruplex VEGF 5-FAM-CGGGGCGGGCCGGGGGCGGGGT-TAMRA-3 (unknown origin) assessed as dissociation constant by fluorescence spectroscopy assay; assay type: nucleic-acid assay
How it was run: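 Fluorimetric titration of ligand held at 1.0 μM with increasing concentrations of G4 or dsDNA until saturation. Change in ligand fluorescence intensity was fitted for Kd. Run in 100 mM Tris-KCl buffer, pH 7.4.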

[15] = tested on: Quadruplex DNA; test: Stabilization of G-quadruplex c-KIT1 5-FAM-GGGAGGGCGCTGGGAGGAGGG-TAMRA-3 (unknown origin) assessed as change in melting temperature at 10 uM incubated for 1 hr in dark condition by FRET-based melting assay; assay type: nucleic-acid assay; how it was run: as §4
[16] = tested on: K562; test: Attenuation of proto-oncogene expression in human c-KIT-positive K562 cells assessed as reduction in BCL-2 oncogene expression at 3 uM measured after 24 hrs by qRT-PCR analysis relative to control; assay type: functional; how it was run: as §1
[17] = Reduction of BCL-2 oncogene expression in human K562 cells transfected with BCL-2 plasmid construct assessed as reduction in luciferase expression at 3 uM measured after 36 hrs by luciferase reporter assay; assay type: functional
How it was run: (§5)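 K562 cells were transfected with luciferase plasmids carrying the c-KIT, c-MYC or BCL-2 promoter G4. They were then treated with ligand (3 and 6 μM or 5.5 and 11 μM), and relative luciferase expression was measured.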

[18] = Reduction of BCL-2 oncogene expression in human K562 cells transfected with BCL-2 plasmid construct assessed as reduction in luciferase expression at 6 uM measured after 36 hrs by luciferase reporter assay; assay type: functional; how it was run: as §5
[19] = tested on: K562; test: Cytotoxicity against human c-KIT-positive K562 cells assessed as cell viability measured after 24 hrs by XTT formazan assay; assay type: functional, cell-based; conditions: K562, 24 h
[20] = tested on: Quadruplex DNA; test: Binding affinity to G-quadruplex c-KIT1 5-FAM-GGGAGGGCGCTGGGAGGAGGG-TAMRA-3 (unknown origin) assessed as increase in melting temperature by CD spectra analysis; assay type: nucleic-acid assay
[21] = biological target: Quadruplex DNA; test: Binding affinity to G-quadruplex VEGF 5-FAM-CGGGGCGGGCCGGGGGCGGGGT-TAMRA-3 (unknown origin) assessed as dissociation constant by measuring thermogram by isothermal titration calorimetry (ITC) assay; assay type: nucleic-acid assay; how it was run: as §3

CN(C)CCCNC(=O)c1ccc(-n2cc(-c3ccc4[nH]c5ccccc5c4c3)nn2)cc1
inhibition at 3 µM [1]: 15%
ΔTm [2]: 3.5 °C
fold change (FC) [3]: 3.2
Kd [4]: 1600 nM
Activity [5]: Dose-Dependent Effect
ΔTm [6]: 4.5 °C
fold change (FC) [7]: 1.6
inhibition at 6 µM [8]: 65.5%
ΔTm [9]: 2.2 °C
ΔTm [10]: 3.2 °C
ΔTm [11]: 18.1 °C
ΔTm [12]: 20.3 °C
inhibition at 3 µM [13]: 28%
Kd [14]: 2900 nM
ΔTm [15]: 26.5 °C
inhibition at 3 µM [16]: 29%
inhibition at 3 µM [17]: 7.8%
inhibition at 6 µM [18]: 15.8%
IC50 [19]: 6.2 µM
ΔTm [20]: 16 °C
Kd [21]: 15.9 µM
